Assay [1] can be described thus: Inhibition of full length HIV RT-RNase H activity using 18-nucleotide 3'-fluorescein-labeled RNA/5'-dabsyl-labeled DNA hybrid as substrate. Further details: species or system Human immunodeficiency virus. A digest of the protocol:
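Duplex substrate reports random internal RNA cleavage. A known RNase H inhibitor served as positive control. IC50 is the concentration giving 50% inhibition, reported as the mean of two or three independent experiments.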

Assay [2] can be described thus: Inhibition of full length HIV reverse transcriptase polymerase activity. Also noted: species or system Human immunodeficiency virus. A digest of the protocol:
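RT was pre-incubated with primer-template duplex before compound was tested. The IC50 is the concentration giving 50% inhibition. It is reported as mean ± SD from three independent experiments for some analogues, and as the mean of two independent experiments for others.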

Assay [3] has as its system Human immunodeficiency virus 1. The assay can be described thus: Antiviral activity against HIV1 3B infected in human CEM-SS cells assessed as inhibition of viral-induced cytopathic effect at 10 uM by colorimetric method. The class given is functional, cell-based. A digest of the protocol:
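CEM-SS cells were mixed with HIV-1 IIIB and test compound at 10 µM and incubated 6 days. Virus was pre-titered so that virus control wells lost 70 to 95% of cell viability. Each plate had cell-only, virus, compound toxicity and compound colorimetric control wells. Protection from virus-induced cytopathic effect was read colorimetrically.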
Background: Cytopathic effects are the visible damage that an infection or toxin causes in cultured cells.

Structures are written as SMILES. pIC50: −log10 of the molar value. The source made the active and inactive calls. No cut-off for these calls is given here.

By pIC50 is commonly meant −log10 of the IC50, conventionally taken in molar units.

Take `O=C1Cc2c(cccc2-c2ccco2)C(=O)N1O`: the pIC50 in assay [1] was 5.70; in assay [2], 5.68. Also, the result in assay [3] was inactive.

Turning to `O=C(Nc1ccc2c(c1)CC(=O)N(O)C2=O)c1ccc(F)cc1`, the negative-log IC50 (pIC50) in assay [1] is 6.70; in assay [2], 6.10. Moreover, the outcome in assay [3] was inactive.

As to `O=C1Cc2cc(-c3ccc(F)c(F)c3)ccc2C(=O)N1O`, the pIC50 in assay [1] is 5.89; in assay [2], 5.68. Further, the result in assay [3] was inactive.

In the case of `COc1cc2c(cc1-c1ccco1)CC(=O)N(O)C2=O`, the pIC50 in assay [1] is 5.80; in assay [2], 5.21. In addition, in assay [3], the result was inactive.

In the case of `O=C1Cc2ccc(-c3cccs3)cc2C(=O)N1O`, the values for the pIC50 in assay [1] and in assay [2] were 5.77 and 5.60, respectively. In addition, the result in assay [3] was inactive.

Consider `O=C(Cc1ccccc1)Nc1ccc2c(c1)CC(=O)N(O)C2=O`, for which the values for the negative logarithm of the IC50 (pIC50) in assay [1] and in assay [2] were 6.70 and 5.85, respectively. In assay [3], the outcome was inactive.

`O=C1Cc2ccc(-c3ccco3)cc2C(=O)N1O`: the pIC50 is 5.92 in assay [1] and 5.89 in assay [2]. In addition, in assay [3], the result was inactive.

For the molecule `O=C(Nc1ccc2c(c1)CC(=O)N(O)C2=O)c1ccccc1`, the values for the pIC50 in assay [1] and in assay [2] were 6.70 and 6.40, respectively. Moreover, the result in assay [3] was inactive.

For `Cc1ccc(Cc2cccc3c2CC(=O)N(O)C3=O)cc1`, the pIC50 in assay [1] was 6.00; in assay [2] it was 5.10. Besides, the result in assay [3] was inactive.

For the molecule `O=C1Cc2cc(-c3ccco3)ccc2C(=O)N1O`, the figures for the pIC50 in assay [1] and in assay [2] were 5.96 and 5.82, respectively. In addition, the outcome in assay [3] was inactive.

In the case of `O=C1Cc2c(cccc2-c2ccc(F)cc2F)C(=O)N1O`, the values for the pIC50 in assay [1] and in assay [2] were 5.82 and 4.60, respectively. For the same molecule, the result in assay [3] was inactive.

With `O=C1Cc2c(cccc2-c2ccccc2)C(=O)N1O`, the pIC50 is 5.85 in assay [1] and less than 4.60 in assay [2]. Besides, the outcome in assay [3] was inactive.

In the case of `COc1cc2c(cc1-c1ccc(F)cc1F)CC(=O)N(O)C2=O`, the figures for the pIC50 in assay [1] and in assay [2] were 5.80 and 5.54, respectively. Also, the outcome in assay [3] was inactive.

Regarding `COc1cc2c(cc1-c1ccc(F)cc1)CC(=O)N(O)C2=O`, the pIC50 in assay [1] is 5.85; in assay [2], 5.43. For the same molecule, in assay [3], the outcome was inactive.

Take `O=C1Cc2cc(-c3csc4ccccc34)ccc2C(=O)N1O`: the pIC50 was 5.96 in assay [1] and 5.89 in assay [2]. The result in assay [3] was inactive.

Consider `O=C1Cc2ccc(I)cc2C(=O)N1O`, for which the pIC50 was 5.85 in assay [1] and 5.72 in assay [2]. The result in assay [3] was inactive.

Turning to `COc1cc2c(cc1-c1ccccc1)CC(=O)N(O)C2=O`, the values for the pIC50 in assay [1] and in assay [2] were 5.89 and 5.09, respectively. Moreover, in assay [3], the outcome was inactive.

`O=C1Cc2ccc(-c3ccc(F)c(F)c3)cc2C(=O)N1O`: the pIC50 in assay [1] was 5.70; in assay [2], 5.55. The result in assay [3] was inactive.

With `O=C1Cc2c(Cc3ccc(C(F)(F)F)cc3)cccc2C(=O)N1O`, the pIC50 in assay [1] is 6.08; in assay [2], 5.13. For the same molecule, in assay [3], the result was inactive.

Take `O=C1Cc2c(Cc3ccc(Br)cc3)cccc2C(=O)N1O`: the pIC50 in assay [1] was 6.22; in assay [2], 5.85. For the same molecule, in assay [3], the outcome was inactive.

Consider `O=C1Cc2ccc(-c3cc4ccccc4o3)cc2C(=O)N1O`, for which the pIC50 is 6.05 in assay [1] and 5.80 in assay [2]. In addition, the result in assay [3] was inactive.

Turning to `O=C1Cc2cc(-c3ccoc3)ccc2C(=O)N1O`, the pIC50 was 5.85 in assay [1] and 5.70 in assay [2]. In addition, the result in assay [3] was inactive.

`O=C1Cc2cc(-c3cccs3)ccc2C(=O)N1O`: the pIC50 in assay [1] and in assay [2] was 5.77 throughout. Also, in assay [3], the outcome was inactive.

On to `O=C1Cc2cc(-c3cc4ccccc4o3)ccc2C(=O)N1O`, for which the pIC50 in assay [1] was 5.96; in assay [2], 5.82. The result in assay [3] was inactive.

Consider `O=C1Cc2c(Cc3ccc(F)cc3F)cccc2C(=O)N1O`, for which the results for the negative-log IC50 (pIC50) in assay [1] and in assay [2] were 6.09 and 5.03, respectively. Further, in assay [3], the result was inactive.

`O=C1Cc2cc(-c3ccc4c(c3)OCO4)ccc2C(=O)N1O`: the pIC50 in assay [1] is 5.92; in assay [2], 5.77. Also, the outcome in assay [3] was inactive.

`O=C(Cc1ccc(F)cc1)Nc1ccc2c(c1)CC(=O)N(O)C2=O`: the figures for the pIC50 in assay [1] and in assay [2] were 6.52 and 5.77, respectively. Further, the outcome in assay [3] was inactive.

Turning to `O=C1Cc2cc(-c3cccc4c3sc3ccccc34)ccc2C(=O)N1O`, the values for the pIC50 in assay [1] and in assay [2] were 5.74 and 5.80, respectively. Moreover, in assay [3], the outcome was inactive.

The values above are taken from ChEMBL document CHEMBL4033629, “Synthesis, biological evaluation and molecular modeling of 2-Hydroxyisoquinoline-1,3-dione analogues as inhibitors of HIV reverse transcriptase associated ribonuclease H and polymerase” (Eur J Med Chem, 2017).
